Most compounds without a hit are left out; they make up all but 2.2% or so of the library.
Cneo AK release – Cryptococcus neoformans lysis via adenylate kinase release; lysis activity, % at 15 µM; C. neoformans lysis, adenylate kinase release luminescence, 4 h; normalised: neutral wells 0, clomiphene wells 100; AID 651654; 360,000 compounds, 0.2% hits;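 active means mean lysis activity across replicates of at least 80%, whatever share of replicates individually reach that level; inactive means mean lysis activity below 80%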
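Test system: log-phase Cryptococcus neoformans yeast cells; Quantity: yeast cell density of 5 × 10^6 cells/mL; Buffer or medium: YPD; Doses: single compound concentration per well; Timing: 4 h at 37 °C static, read 1 h later; Measured by: AK luminescence; Read-out basis: lysis from increased AK signal; Control set: Clomiphene as positive control.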
Mot1-301 SUMO – blocks SUMOylation pathway, rescuing yeast Mot1-301 growth. S. cerevisiae Mot1-301 growth rescue, ATP luminescence, 38.5C; percent above DMSO median, 100 means doubled. growth rescue, % at 18.8 µM. 320,000 compounds, 1% hits. AID 2716;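 active means every valid replicate shows activation above 250% relative to neutral control wells; inactive means the rest, any valid replicate at or below 250%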;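 further: OY570 slx delta 5 strain wells were the positive control but not used for scaling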
rRNA inh HTS – inhibitors of bacterial rRNA selective over humanized ribosomes. E. coli WT GFP vs humanized-ribosome RFP mutants, fluorescence, 24 h; stronger effect = lower value; DMSO median 0, no signal -100. GFP signal change (wild-type ribosome), % (test concentration not listed). 350,000 compounds, 1.6% hits. AID 720706;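 active means significant combined selectivity score with lowered wild-type GFP, culture density cut under 30%, mutant RFP and density less affected; inactive means any of these conditions unmet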
PglD inh – PglD (C. jejuni) enzyme inhibition; purified PglD enzyme, DTNB colorimetric CoA detection; inhibition, % at 12.5 µM; 360,000 compounds, 0.098% hits; AID 602405; in the data active means inhibition above about 16%, passing the limit was not always enough
Yeast superoxide – caloric restriction mimetics inhibiting age-related superoxide in yeast; S. cerevisiae aged cells, superoxide DHE fluorescence; stronger effect = lower value; superoxide response (% of plate mean), % at 10 µM; 330,000 compounds, 0.18% hits; AID 2690;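 active means superoxide response under a set limit, about three screen SD below normal, cut at about 65% in these data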;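 further: yeast aged for seven days with compound at 30 °C before DHE staining; 100% = average MFI of all compound-treated wells on the plate with controls excluded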
* = called active by the depositor.

How did Cc1ccccc1N1CCN(Cc2nc(Cc3ccccc3)no2)CC1 do in these assays?
Mot1-301 SUMO: -8; rRNA inh HTS: -28*; Yeast superoxide: 113

What do the screens show for `CCCN1[C@@H]2c3ccc(-c4ccc(OC)cc4)c(=O)n3C[C@H]1[C@H](CO)[C@H]2C(=O)NCC`?
rRNA inh HTS: 0

How did CCCNC(=O)N1C[C@@H](O)COC[C@H]2O[C@H](CC(=O)NCc3ccncn3)CC[C@@H]21 do in these assays?
Cneo AK release: 0; rRNA inh HTS: 1; PglD inh: -1

What do the screens show for `C[C@@H]1CN([C@H](C)CO)C(=O)c2cccc(NC(=O)c3ccncc3)c2O[C@H]1CN(C)C(=O)Nc1ccc2c(c1)OCO2`?
Cneo AK release: -6; rRNA inh HTS: 5; PglD inh: 2

Results for Cc1oc2ccc(O)cc2c1C(=O)c1ccc(Cl)cc1 ?
Cneo AK release: -1; Mot1-301 SUMO: 7; PglD inh: -2; Yeast superoxide: 93

What do the screens show for `Cc1ccc(S(=O)(=O)N(C)C)cc1NC(=O)Nc1ccccc1F`?
Cneo AK release: -2; Mot1-301 SUMO: 19; rRNA inh HTS: 6; PglD inh: 5; Yeast superoxide: 92

How did COc1cccc(S(=O)(=O)N(C)C[C@@H]2Oc3ncc(C#Cc4ccc(C(F)(F)F)cc4)cc3C(=O)N([C@H](C)CO)C[C@@H]2C)c1 do in these assays?
Cneo AK release: -8; rRNA inh HTS: 7; PglD inh: 1

What do the screens show for `O=C(COc1ccccc1Br)c1ccc(O)cc1O`?
Cneo AK release: 7; Mot1-301 SUMO: 10; rRNA inh HTS: -42*; PglD inh: 2; Yeast superoxide: 98

What do the screens show for `Cc1nc2ccccc2c(=O)n1/N=C/c1cccs1`?
Mot1-301 SUMO: -10; rRNA inh HTS: -19*; Yeast superoxide: 93

Results for Cc1ccc(NC(=O)/C(=C/c2cccs2)NC(=O)c2ccco2)c(C)c1 ?
Mot1-301 SUMO: 10; rRNA inh HTS: -30*; Yeast superoxide: 94

How did COc1ccc(C(C(=O)NCc2ccccc2)N(Cc2ccco2)C(=O)c2cnccn2)cc1 (stereo not given) do in these assays?
Mot1-301 SUMO: -3; rRNA inh HTS: 4; Yeast superoxide: 96

Results for CCCNC(=O)N1C[C@H](O)COC[C@H]2O[C@H](CC(=O)N3CCCCC3)CC[C@@H]21 ?
Cneo AK release: -3; rRNA inh HTS: -1; PglD inh: -1

Results for C[C@@H]1CN([C@@H](C)CO)C(=O)c2cc(NC(=O)CCC(F)(F)F)ccc2O[C@@H](C)CCCCO[C@H]1CN(C)S(=O)(=O)c1ccc(F)cc1 ?
Cneo AK release: 0; rRNA inh HTS: 0; PglD inh: 2

How did O=c1[nH]c(C2CCN(S(=O)(=O)c3ccccc3)CC2)nc2c1nnn2Cc1ccc2c(c1)OCCO2 do in these assays?
Cneo AK release: -1; Mot1-301 SUMO: 21; rRNA inh HTS: -1; PglD inh: 4; Yeast superoxide: 87

What do the screens show for `COc1ccccc1C=NNC(=O)c1ccccc1OCCOc1ccccc1`?
Cneo AK release: 0; Mot1-301 SUMO: -7; rRNA inh HTS: -31*; PglD inh: 14; Yeast superoxide: 83

What do the screens show for `Cc1cc(=O)oc2cc(NS(=O)(=O)c3ccc(F)cc3)ccc12`?
Cneo AK release: -5; Mot1-301 SUMO: -12; rRNA inh HTS: -22*; PglD inh: -1; Yeast superoxide: 92

What do the screens show for `C[C@H](CO)N1C[C@H](C)[C@H](CN(C)S(=O)(=O)c2ccccc2)Oc2ccc(NS(=O)(=O)c3ccc(F)cc3)cc2C1=O`?
Cneo AK release: 104*; rRNA inh HTS: 2; PglD inh: 2

What do the screens show for `Cc1ccc(C(=O)COC(=O)CNC(=O)c2ccc(Br)o2)cc1[N+](=O)[O-]`?
Cneo AK release: -7; Mot1-301 SUMO: -23; PglD inh: 5; Yeast superoxide: 119

How did C/C(=N\NC(=O)c1ccc(O)cc1)c1cccc(NC(=O)c2ccc(Cl)cc2)c1 do in these assays?
Cneo AK release: -17; Mot1-301 SUMO: -1; rRNA inh HTS: -35*; PglD inh: 9; Yeast superoxide: 83

Results for CC(=O)N[C@H]1CC[C@@H](CCNC(=O)C2CCCCC2)O[C@@H]1CO ?
rRNA inh HTS: 2

How did COc1cc(/C=C/C(=O)NCCc2ccc(S(N)(=O)=O)cc2)ccc1OCC#N do in these assays?
Mot1-301 SUMO: -8; rRNA inh HTS: -26*; Yeast superoxide: 91

Results for O=[N+]([O-])c1cccnc1N1CCN(c2ccccc2F)CC1 ?
Mot1-301 SUMO: 0; rRNA inh HTS: -34*; Yeast superoxide: 101

Results for C[C@@H]1CN([C@H](C)CO)C(=O)c2cc(C#Cc3ccccc3F)cnc2O[C@H]1CN(C)C(=O)C1CCC1 ?
Cneo AK release: -3; rRNA inh HTS: -4; PglD inh: 3

What do the screens show for `COc1ccc(S(=O)(=O)N[C@H]2C=C[C@H](CC(=O)N3CCC(Cc4ccccc4)CC3)O[C@@H]2CO)cc1`?
Cneo AK release: 89*; rRNA inh HTS: -15; PglD inh: 3

Results for CC(=O)Cn1c(=O)c2c(nc3n2CCCN3Cc2ccccc2)n(C)c1=O ?
Cneo AK release: 0; Mot1-301 SUMO: 325; rRNA inh HTS: 1; PglD inh: -5; Yeast superoxide: 88

How did CC(=O)/C(=N/Nc1ccccc1[N+](=O)[O-])N1CCCc2ccccc21 do in these assays?
Cneo AK release: 3; Mot1-301 SUMO: -6; rRNA inh HTS: -28*; PglD inh: -4; Yeast superoxide: 106

What do the screens show for `N#CC(CO)(Cc1ccc(OC(F)F)cc1)c1nc2ccccc2[nH]1` (stereo not given)?
Mot1-301 SUMO: 15; rRNA inh HTS: -21*; Yeast superoxide: 91

How did C[C@@H]1CN([C@@H](C)CO)C(=O)c2cc(C#CC3CCCCC3)cnc2O[C@@H]1CN(C)Cc1ccncc1 do in these assays?
Cneo AK release: -2; rRNA inh HTS: 6; PglD inh: 2

What do the screens show for `C=CCNC(=S)Nc1ccc(N2CCOCC2)c(S(=O)(=O)Nc2ccccc2Cl)c1`?
Cneo AK release: -3; Mot1-301 SUMO: 1; rRNA inh HTS: -34*; PglD inh: 1; Yeast superoxide: 83

How did COC(=O)CCC(=O)Nc1nc(-c2ccccc2)cs1 do in these assays?
Cneo AK release: -4; Mot1-301 SUMO: 334*; rRNA inh HTS: 2; PglD inh: -2; Yeast superoxide: 104

How did CCN(c1ccccc1)S(=O)(=O)c1ccc(OC)c(NC(=O)c2ccco2)c1 do in these assays?
Cneo AK release: -2; rRNA inh HTS: -19*; PglD inh: 1

What do the screens show for `Cc1ccccc1Nc1cccc2nonc12`?
Cneo AK release: 5; Mot1-301 SUMO: 36; rRNA inh HTS: -40*; PglD inh: 5; Yeast superoxide: 95

What do the screens show for `O=C(NNC(=O)c1ccccc1F)c1ccco1`?
Cneo AK release: -5; Mot1-301 SUMO: 2; rRNA inh HTS: 9; PglD inh: -1; Yeast superoxide: 100

How did c1ccc(CN2CCN(C(c3ccccc3)c3ccccc3)CC2)cc1 do in these assays?
Cneo AK release: 7; Mot1-301 SUMO: 3; rRNA inh HTS: -24*; PglD inh: -5; Yeast superoxide: 81

What do the screens show for `O=C/C=C/c1ccc(-c2ccccc2)cc1`?
Cneo AK release: 37; PglD inh: -1
